Data reported in ChEMBL document CHEMBL3632620, “Synthesis, characterization, crystal structure determination and biological screening of novel N-1 and C5 alkyl substituted scaffolds of pyrimidine” (2015).
≈ marks a conversion by molar mass, not a printed value. Calls of active or inactive are those of the source. No cut-off for these calls is given here.

Assays:
Escherichia coli [1] = assay: Antibacterial activity against Escherichia coli ATCC 8739 assessed as growth inhibition at 25 to 100 ug/ml at 12 hrs by agar well diffusion method; assay type: functional, organism-based
[2] = test system: Salmonella enterica subsp. enterica serovar Abony; assay: Antibacterial activity against Salmonella abony NCTC 6017 assessed as growth inhibition at 25 ug/ml after 8 to 24 hrs by agar well diffusion method; assay type: functional; conditions: read-out: DIZ
In short: (§1)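 Agar well diffusion on nutrient agar (peptone, yeast extract, NaCl, 2% agar, pH 7). Suspensions were set to 0.5 McFarland in sterile water, final inoculum 5x10^7 CFU/mL. Plates were swabbed and left 15 min, then ~4 mm wells received 100 µL compound in DMSO, with DMSO as control. Plates stood 2 h at room temperature, then 24 h at 37 °C. Inhibition zone diameter was measured.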

[3] = test system: Salmonella enterica subsp. enterica serovar Abony; assay: Antibacterial activity against Salmonella abony NCTC 6017 assessed as growth inhibition at 100 ug/ml after 8 to 24 hrs by agar well diffusion method; assay type: functional; conditions: read-out: DIZ; in short: as §1
Escherichia coli [4] = assay: Antibacterial activity against Escherichia coli ATCC 8739 after 24 to 48 hrs; assay type: functional
In short: (§2)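 Broth MIC in nutrient broth, pH 7.0. Inoculum came from a 16 h culture set to 0.5 McFarland, then diluted 10-fold to 1.2x10^7 CFU/mL. Compounds went from a 4 mg/mL DMSO stock to final 250 to 0.03 µg/mL. Controls were inoculum without compound and compound without inoculum. Incubation was 24-48 h at 37 °C. Then 5 µL was spotted onto agar for 24 h at 37 °C. MIC is the lowest concentration with no visible growth.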

Escherichia coli [5] = assay: Antibacterial activity against Escherichia coli ATCC 8739 assessed as growth inhibition at 100 ug/ml after 8 to 24 hrs by agar well diffusion method; assay type: functional; conditions: read-out: DIZ; in short: as §1
Staphylococcus aureus [6] = assay: Antibacterial activity against Staphylococcus aureus ATCC 6538P after 24 to 48 hrs; assay type: functional; in short: as §2
[7] = test system: Staphylococcus epidermidis; assay: Antibacterial activity against Staphylococcus epidermidis ATCC 12228 after 24 to 48 hrs; assay type: functional; in short: as §2
[8] = test system: Staphylococcus epidermidis; assay: Antibacterial activity against Staphylococcus epidermidis ATCC 12228 assessed as growth inhibition at 100 ug/ml after 8 to 24 hrs by agar well diffusion method; assay type: functional; conditions: for zone of inhibition at 100 µg/mL: read-out: DIZ; in short: as §1
[9] = test system: Staphylococcus epidermidis; assay: Antibacterial activity against Staphylococcus epidermidis ATCC 12228 assessed as growth inhibition at 25 to 100 ug/ml at 12 hrs by agar well diffusion method; assay type: functional, organism-based
Staphylococcus aureus [10] = assay: Antibacterial activity against Staphylococcus aureus ATCC 6538P assessed as growth inhibition at 100 ug/ml after 8 to 24 hrs by agar well diffusion method; assay type: functional; conditions: read-out: DIZ; in short: as §1
Escherichia coli [11] = assay: Antibacterial activity against Escherichia coli ATCC 8739 assessed as growth inhibition at 25 ug/ml after 8 to 24 hrs by agar well diffusion method; assay type: functional; conditions: read-out: DIZ; in short: as §1
[12] = test system: Salmonella enterica subsp. enterica serovar Abony; assay: Antibacterial activity against Salmonella abony NCTC 6017 assessed as growth inhibition at 25 to 100 ug/ml at 12 hrs by agar well diffusion method; assay type: functional, organism-based
Staphylococcus aureus [13] = assay: Antibacterial activity against Staphylococcus aureus ATCC 6538P assessed as growth inhibition at 25 to 100 ug/ml at 12 hrs by agar well diffusion method; assay type: functional, organism-based
[14] = test system: Staphylococcus epidermidis; assay: Antibacterial activity against Staphylococcus epidermidis ATCC 12228 assessed as growth inhibition at 25 ug/ml after 8 to 24 hrs by agar well diffusion method; assay type: functional; in short: as §1
[15] = test system: Salmonella enterica subsp. enterica serovar Abony; assay: Antibacterial activity against Salmonella abony NCTC 6017 after 24 to 48 hrs; assay type: functional; in short: as §2
Staphylococcus aureus [16] = assay: Antibacterial activity against Staphylococcus aureus ATCC 6538P assessed as growth inhibition at 25 ug/ml after 8 to 24 hrs by agar well diffusion method; assay type: functional; conditions: read-out: DIZ; in short: as §1

Row | Compound | Activity (Escherichia coli [1]) | zone of inhibition at 25 µg/mL [2] | zone of inhibition at 100 µg/mL [3] | MIC (Escherichia coli [4]) | zone of inhibition at 100 µg/mL (Escherichia coli [5]) | MIC (Staphylococcus aureus [6]) | MIC [7] | diameter of the inhibition zone (DIZ) [8] | Activity [9] | zone of inhibition at 100 µg/mL (Staphylococcus aureus [10]) | zone of inhibition at 25 µg/mL (Escherichia coli [11]) | Activity [12] | Activity (Staphylococcus aureus [13]) | diameter of the inhibition zone (DIZ) [14] | MIC [15] | zone of inhibition at 25 µg/mL (Staphylococcus aureus [16]) | zone of inhibition at 100 µg/mL [8] | zone of inhibition at 25 µg/mL ([14]; read-out: DIZ)
1 | CCOC(=O)C1(C)C(C)NC(=S)N(C)C1c1ccc(O)cc1 (stereo not drawn) | inactive | 16 mm | 20 mm | 32 µg/mL (≈ 99.2 µM) | 20 mm | 32 µg/mL (≈ 99.2 µM) | > 250 µg/mL | inactive | inactive | 15 mm | 17 mm | inactive | inactive | inactive | 32 µg/mL (≈ 99.2 µM) | 13 mm | – | –
2 | O=C(N[C@H](CO)[C@H](O)c1ccc([N+](=O)[O-])cc1)C(Cl)Cl [CHLORAMPHENICOL] | – | 19 mm | 32 mm | – | 24 mm | 8 µg/mL (≈ 24.8 µM) | 4 µg/mL (≈ 12.4 µM) | – | – | 28 mm | 20 mm | – | – | – | 4 µg/mL (≈ 12.4 µM) | 20 mm | 35 mm | 14 mm
3 | CCOC(=O)C1(C)C(C)NC(=S)N(C)C1c1ccc(Cl)cc1 (stereo not drawn) | inactive | 18 mm | 28 mm | 16 µg/mL (≈ 46.9 µM) | 20 mm | 16 µg/mL (≈ 46.9 µM) | > 250 µg/mL | inactive | inactive | 23 mm | 20 mm | inactive | inactive | inactive | 8 µg/mL (≈ 23.5 µM) | 18 mm | – | –
4 | CCOC(=O)C1(C)C(C)NC(=O)N(C)C1c1ccc(OC)cc1 (stereo not drawn) | inactive | 10 mm | 13 mm | 68 µg/mL (≈ 212 µM) | 14 mm | 68 µg/mL (≈ 212 µM) | > 250 µg/mL | inactive | inactive | 12 mm | 13 mm | inactive | inactive | inactive | 68 µg/mL (≈ 212 µM) | 10 mm | – | –
5 | CN[C@@H]1[C@H](O[C@H]2[C@H](O[C@H]3[C@H](O)[C@@H](O)[C@H](N=C(N)N)[C@@H](O)[C@@H]3N=C(N)N)O[C@@H](C)[C@]2(O)C=O)O[C@@H](CO)[C@H](O)[C@H]1O [STREPTOMYCIN] | – | 25 mm | 18 mm | 32 µg/mL (≈ 55 µM) | 16 mm | 32 µg/mL (≈ 55 µM) | > 250 µg/mL | inactive | – | 16 mm | 14 mm | – | – | inactive | 32 µg/mL (≈ 55 µM) | 12 mm | – | –
6 | CCOC(=O)C1(C)C(C)NC(=O)N(C)C1c1ccc(Cl)cc1 (stereo not drawn) | inactive | 9 mm | 10 mm | 32 µg/mL (≈ 98.5 µM) | 14 mm | 68 µg/mL (≈ 209 µM) | 68 µg/mL (≈ 209 µM) | – | inactive | 16 mm | 10 mm | inactive | inactive | inactive | 125 µg/mL (≈ 385 µM) | 12 mm | 13 mm | –
7 | CCOC(=O)C1(C)C(C)NC(=S)N(C)C1c1ccccc1 (stereo not drawn) | inactive | 16 mm | 18 mm | 16 µg/mL (≈ 52.2 µM) | 21 mm | 68 µg/mL (≈ 222 µM) | > 250 µg/mL | inactive | inactive | 13 mm | 14 mm | inactive | inactive | inactive | 32 µg/mL (≈ 104 µM) | 10 mm | – | –
8 | CCOC(=O)C1(C)C(C)NC(=O)N(C)C1c1ccc(O)cc1 (stereo not drawn) | inactive | 11 mm | 14 mm | 125 µg/mL (≈ 408 µM) | 10 mm | 68 µg/mL (≈ 222 µM) | > 250 µg/mL | inactive | inactive | 12 mm | 8 mm | inactive | inactive | inactive | 68 µg/mL (≈ 222 µM) | 10 mm | – | –
9 | CCOC(=O)C1(C)C(C)NC(=S)N(C)C1c1ccc(OC)cc1 (stereo not drawn) | inactive | 16 mm | 15 mm | 16 µg/mL (≈ 47.6 µM) | 22 mm | 32 µg/mL (≈ 95.1 µM) | > 250 µg/mL | inactive | inactive | 16 mm | 15 mm | inactive | inactive | inactive | 32 µg/mL (≈ 95.1 µM) | 12 mm | – | –
10 | CCOC(=O)C1(C)C(C)NC(=O)N(C)C1c1ccccc1 (stereo not drawn) | inactive | 9 mm | 10 mm | 68 µg/mL (≈ 234 µM) | 13 mm | 125 µg/mL (≈ 430 µM) | 68 µg/mL (≈ 234 µM) | – | inactive | 10 mm | 12 mm | inactive | inactive | inactive | 125 µg/mL (≈ 430 µM) | 10 mm | 14 mm | –
11 | CCOC(=O)C1(C)C(C)NC(=O)N(C)C1c1ccccc1[N+](=O)[O-] (stereo not drawn) | inactive | 15 mm | 24 mm | 32 µg/mL (≈ 95.4 µM) | 18 mm | 8 µg/mL (≈ 23.9 µM) | > 250 µg/mL | inactive | inactive | 28 mm | 13 mm | inactive | inactive | inactive | 16 µg/mL (≈ 47.7 µM) | 14 mm | – | –
12 | CCOC(=O)C1(C)C(C)NC(=O)N(C)C1c1ccc(N(C)C)cc1 (stereo not drawn) | inactive | 10 mm | 22 mm | 68 µg/mL (≈ 204 µM) | 14 mm | 32 µg/mL (≈ 96 µM) | > 250 µg/mL | inactive | inactive | 16 mm | 10 mm | inactive | inactive | inactive | 16 µg/mL (≈ 48 µM) | 12 mm | – | –
